Consider 8 compounds from ChEMBL document CHEMBL1212730, “Augmented photoswitching modulates immune signaling” (Nat Chem Biol, 2009).

Assay [1] deals with T1, Peptidyl-prolyl cis-trans isomerase A (Homo sapiens, UniProt P62937). Particulars: Blood, 50 to 200 nM.
Target sequence in this assay (P62937 whole entry, looked up): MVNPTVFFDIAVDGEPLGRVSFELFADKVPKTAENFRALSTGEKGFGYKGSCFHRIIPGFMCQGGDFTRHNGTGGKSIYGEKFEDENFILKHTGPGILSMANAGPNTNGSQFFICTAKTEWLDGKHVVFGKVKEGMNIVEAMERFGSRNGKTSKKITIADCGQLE
Assay [2] concerns the target T1, Peptidyl-prolyl cis-trans isomerase A. Particulars: Blood, Lysate, 50 to 200 nM.
Target sequence in this assay (P62937 whole entry, looked up): as above
For assay [3] the target is unchanged. Particulars: 10 uM.
Target sequence in this assay (P62937 whole entry, looked up): as above
Assay [4] shares this target. The note with it: Blood, 50 to 200 nM. This is another data set of the same source.
Target sequence in this assay (P62937 whole entry, looked up): as above
In assay [5] the target is T2, Protein phosphatase 3 catalytic subunit alpha (Homo sapiens, UniProt Q08209). The assay can be described thus: Inhibition of calcineurin-mediated NFAT activation in human Jurkat cells by luciferase reporter gene assay. Type of assay: cell-based. A digest of the protocol: (§1)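 Cells were pretreated with non-irradiated compound, then either kept dark or irradiated at 740 nm for 1 h before PMA/ionomycin stimulation. Luciferase was read in lysed cells. Data are means ± s.d.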
In general terms: A reporter such as luciferase makes a cellular process visible.

In assay [6] the target is T2, Protein phosphatase 3 catalytic subunit alpha. The assay is described as follows: Inhibition of calcineurin-mediated NFAT activation in human Jurkat cells measured after 45 min of irradiation with 740 nm light by luciferase reporter gene assay. Type of assay: cell-based.
Assay [7] addresses T1, Peptidyl-prolyl cis-trans isomerase A. The note with it: 200 nM.
Target sequence in this assay (P62937 whole entry, looked up): as above
Assay [8] has the same target. The assay can be described thus: Binding affinity to cyclophilin 18 assessed as reduction in calcineurin activity by protease coupled assay. A digest of the protocol: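 Cyp18 PPIase activity measured by a chymotrypsin-coupled protease assay with Suc-Ala-Phe-Pro-Phe-NH-Np as substrate at 7 °C. Cyp18 was 2.5 nM. Compound was tested non-irradiated, irradiated at 740 nm for 45 min, or irradiated and then kept dark overnight, with DMSO as control. Data are means ± s.d.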
Target sequence in this assay (P62937 whole entry): as the sequence (P62937 whole entry, looked up) above

The target is the same in assay [9]. The assay is described as follows: Inhibition of PPIase activity of cyclophilin 18 by protease coupled assay.
Target sequence in this assay (P62937 whole entry): as the sequence (P62937 whole entry, looked up) above
For assay [10] the target is unchanged. The assay can be described thus: Binding affinity to cyclophilin 18 assessed as reduction in [33P]phosphatase activity of calcineurin by protease coupled assay. A digest of the protocol: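 Calcineurin phosphatase activity measured at 30 °C with 33P-labeled phosphocasein. CaN was 3.5 nM, with Cyp18 at the desired concentrations and 10 µM compound, either irradiated at 740 nm for 45 min or non-irradiated, with or without streptavidin. The inhibitor concentration refers to the Cyp18–compound complex. Data are means ± s.d.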
Target sequence in this assay (P62937 whole entry): as the sequence (P62937 whole entry, looked up) above

For assay [11] the target is unchanged. The assay can be described thus: Binding affinity to cyclophilin 18 by protease coupled assay.
Target sequence in this assay (P62937 whole entry): as the sequence (P62937 whole entry, looked up) above
Assay [12] shares this target. The assay is described as follows: Binding affinity to streptavidin-coupled biotin-labeled cyclophilin 18 assessed as reduction in [33P] phosphatase activity of calcineurin by protease coupled assay.
Target sequence in this assay (P62937 whole entry): as the sequence (P62937 whole entry, looked up) above
Assay [13] relates to PBMC. The assay is described as follows: Immunosuppressive activity in human PBMC assessed as decrease in PMA/ionomycin-induced IL-2 production measured at 4 hrs interval post irradiation of 45 mins with 740 nm light by flow cytometry. The assay is classed as functional, cell-based. (In general: Flow cytometry measures light scatter and fluorescence of single cells or particles in a stream.)

For assay [14], the system named is PBMC. The assay can be described thus: Immunosuppressive activity in streptavidin-stimulated human PBMC assessed as decrease in PMA/ionomycin-induced IL-2 production measured at 4 hrs interval by flow cytometry. Type of assay: functional, cell-based.
Assay [15] deals with PBMC. The assay can be described thus: Immunosuppressive activity in human PBMC assessed as decrease in PMA/ionomycin-induced IL-2 production measured at 4 hrs interval by flow cytometry. The assay is classed as functional, cell-based.
For assay [16], the target named is T2, Protein phosphatase 3 catalytic subunit alpha. The assay is described as follows: Inhibition of calcineurin-mediated streptavidin-coupled NFAT activation in human Jurkat cells by luciferase reporter gene assay. The assay is classed as cell-based. Put shortly: as §1
The target is the same in assay [17]. The assay is described as follows: Inhibition of calcineurin-mediated streptavidin-coupled NFAT activation in human Jurkat cells measured after 45 min of irradiation with 740 nm light by luciferase reporter gene assay. The assay is classed as cell-based.
Assay [18] has as its system PBMC. The assay can be described thus: Immunosuppressive activity in streptavidin-stimulated human PBMC assessed as decrease in PMA/ionomycin-induced IL-2 production measured at 4 hrs interval post irradiation of 45 mins with 740 nm light by flow cytometry. Type of assay: functional, cell-based.

The structures appear in SMILES notation. Calls of active or inactive are those of the source. No cut-off for these calls is given here.

Turning to `C/C=C/C[C@@H](C)[C@@H](O)[C@H]1C(=O)N[C@@H](CC)C(=O)N(C)CC(=O)N(C)[C@@H](CC(C)C)C(=O)N[C@@H](C(C)C)C(=O)N(C)[C@@H](CC(C)C)C(=O)N[C@@H](C)C(=O)N[C@H](COCC(=O)Nc2ccc(/N=N/c3ccc(NC(=O)CCCC[C@@H]4SC[C@@H]5NC(=O)N[C@@H]54)cc3)cc2)C(=O)N(C)[C@@H](CC(C)C)C(=O)N(C)[C@@H](CC(C)C)C(=O)N(C)[C@@H](C(C)C)C(=O)N1C`, the inhibition result in [1], in assay [2] and in [4] was “Active” each time. Moreover, the inhibition in assay [3] was 30%.
As for `C/C=C/C[C@@H](C)[C@@H](O)[C@H]1C(=O)N[C@@H](CC)C(=O)N(C)CC(=O)N(C)[C@@H](CC(C)C)C(=O)N[C@@H](C(C)C)C(=O)N(C)[C@@H](CC(C)C)C(=O)N[C@@H](C)C(=O)N[C@H](COCC(=O)Nc2ccc(N=Nc3ccccc3)cc2)C(=O)N(C)[C@@H](CC(C)C)C(=O)N(C)[C@@H](CC(C)C)C(=O)N(C)[C@@H](C(C)C)C(=O)N1C`, the results for the half-inhibitory concentration (IC50) in assay [5] and in assay [6] were 75 nM and 49 nM, respectively.
With `C/C=C/C[C@@H](C)[C@@H](O)[C@H]1C(=O)N[C@@H](CC)C(=O)N(C)CC(=O)N(C)[C@@H](CC(C)C)C(=O)N[C@@H](C(C)C)C(=O)N(C)[C@@H](CC(C)C)C(=O)N[C@@H](C)C(=O)N[C@H](COCC(=O)Nc2ccc(/N=N\c3ccc(NC(=O)COC[C@H]4NC(=O)[C@H](C)NC(=O)[C@H](CC(C)C)N(C)C(=O)[C@H](C(C)C)NC(=O)[C@H](CC(C)C)N(C)C(=O)CN(C)C(=O)[C@H](CC)NC(=O)[C@H]([C@H](O)[C@H](C)C/C=C/C)N(C)C(=O)[C@H](C(C)C)N(C)C(=O)[C@H](CC(C)C)N(C)C(=O)[C@H](CC(C)C)N(C)C4=O)cc3)cc2)C(=O)N(C)[C@@H](CC(C)C)C(=O)N(C)[C@@H](CC(C)C)C(=O)N(C)[C@@H](C(C)C)C(=O)N1C`, the inhibition entry in assay [7] was “Active”. Also, the results for the IC50 in assay [8] and in assay [9] were 266 nM and 30 nM, respectively.
Take `C/C=C/C[C@@H](C)[C@@H](O)[C@H]1C(=O)N[C@@H](CC)C(=O)N(C)CC(=O)N(C)[C@@H](CC(C)C)C(=O)N[C@@H](C(C)C)C(=O)N(C)[C@@H](CC(C)C)C(=O)N[C@@H](C)C(=O)N[C@H](COCC(=O)Nc2ccc(/N=N/c3ccc(NC(=O)COC[C@H]4NC(=O)[C@H](C)NC(=O)[C@H](CC(C)C)N(C)C(=O)[C@H](C(C)C)NC(=O)[C@H](CC(C)C)N(C)C(=O)CN(C)C(=O)[C@H](CC)NC(=O)[C@H]([C@H](O)[C@H](C)C/C=C/C)N(C)C(=O)[C@H](C(C)C)N(C)C(=O)[C@H](CC(C)C)N(C)C(=O)[C@H](CC(C)C)N(C)C4=O)cc3)cc2)C(=O)N(C)[C@@H](CC(C)C)C(=O)N(C)[C@@H](CC(C)C)C(=O)N(C)[C@@H](C(C)C)C(=O)N1C`: the inhibition in [3] is 30%. Besides, the IC50 in assay [5] turned out to be 358 nM; in assay [8], 487 nM; in [9], 206 nM; in [6] it was 140 nM.
`C/C=C/C[C@@H](C)[C@@H](O)[C@H]1C(=O)N[C@@H](CC)C(=O)N(C)CC(=O)N(C)[C@@H](CC(C)C)C(=O)N[C@@H](C(C)C)C(=O)N(C)[C@@H](CC(C)C)C(=O)N[C@@H](C)C(=O)N[C@H](COCC(=O)Nc2ccc(/N=N\c3ccc(NC(=O)CCCC[C@@H]4SC[C@@H]5NC(=O)N[C@@H]54)cc3)cc2)C(=O)N(C)[C@@H](CC(C)C)C(=O)N(C)[C@@H](CC(C)C)C(=O)N(C)[C@@H](C(C)C)C(=O)N1C`: the inhibition entry in assay [1] and in assay [4] was “Active” throughout. In addition, the concentration for half-maximal inhibition (IC50) in assay [10] stood at 950 nM.
As to `C/C=C/C[C@@H](C)[C@@H](O)[C@H]1C(=O)N[C@@H](CC)C(=O)N(C)CC(=O)N(C)[C@@H](CC(C)C)C(=O)N[C@@H](C(C)C)C(=O)N(C)[C@@H](CC(C)C)C(=O)N[C@@H](C)C(=O)N[C@H](COCC(=O)Nc2ccc(/N=N\c3ccccc3)cc2)C(=O)N(C)[C@@H](CC(C)C)C(=O)N(C)[C@@H](CC(C)C)C(=O)N(C)[C@@H](C(C)C)C(=O)N1C`, the IC50 in assay [11] came to 147 nM; in assay [9], 2.79 nM.
Turning to `C/C=C/C[C@@H](C)[C@@H](O)[C@H]1C(=O)N[C@@H](CC)C(=O)N(C)CC(=O)N(C)[C@@H](CC(C)C)C(=O)N[C@@H](C(C)C)C(=O)N(C)[C@@H](CC(C)C)C(=O)N[C@@H](C)C(=O)N[C@H](COCC(=O)Nc2ccc(/N=N/c3ccccc3)cc2)C(=O)N(C)[C@@H](CC(C)C)C(=O)N(C)[C@@H](CC(C)C)C(=O)N(C)[C@@H](C(C)C)C(=O)N1C`, the half-maximal inhibitory concentration (IC50) came out at 227 nM in assay [12] and 4.75 nM in assay [9].
For the compound `C/C=C/C[C@@H](C)[C@@H](O)[C@H]1C(=O)N[C@@H](CC)C(=O)N(C)CC(=O)N(C)[C@@H](CC(C)C)C(=O)N[C@@H](C(C)C)C(=O)N(C)[C@@H](CC(C)C)C(=O)N[C@@H](C)C(=O)N[C@H](COCC(=O)Nc2ccc(N=Nc3ccc(NC(=O)CCCC[C@@H]4SC[C@@H]5NC(=O)N[C@@H]54)cc3)cc2)C(=O)N(C)[C@@H](CC(C)C)C(=O)N(C)[C@@H](CC(C)C)C(=O)N(C)[C@@H](C(C)C)C(=O)N1C`, the result in the assay with PBMC [13], in the assay on PBMC [15] and with PBMC [18] was Active. For the same compound, the outcome in the assay with PBMC [14] was inactive. Besides, the 50% inhibitory concentration (IC50) in assay [5] stood at 135 nM; in assay [16] it was 16.4 µM; in [17], 1400 nM; in [6], 89 nM.

By inhibition is commonly meant the change of the read-out against control, counted positive when it falls. What is called IC50 is the concentration that inhibits the measured activity by half.
